Measured values as given in ChEMBL document CHEMBL6134777, “Modulating polybasic character of galactose-based glycosylated antitumor ether lipids for enhanced cytotoxic response” (2025).
Calls of active or inactive are those of the source. No cut-off for these calls is given here.

Legend:
BT-474 [1] = experiment: Cytotoxicity against human BT-474 cells assessed as cell death measured after 48 hrs; format: functional
How it was run: (§1)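 BT-474 cells in DMEM/F12 with 10% FBS plus penicillin/streptomycin, 37°C, 5% CO2. Seeded at 10,500 cells/well and left 24 h, then exposed to rising drug concentrations (stock 30 mM) for 48 h. Read-out: PrestoBlue (10% v/v), 40-45 min, fluorescence ex 560/em 590 nm. Values are blank-subtracted and expressed relative to vehicle-treated cells. Two independent experiments, five wells per concentration.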

JIMT-1 [2] = experiment: Cytotoxicity against human JIMT-1 cells assessed as cell death measured after 48 hrs; format: functional
How it was run: (§2)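 DU-145 (5000 cells/well) or JIMT-1 (8000 cells/well) in DMEM with 10% FBS and penicillin/streptomycin. Plated cells rested 24 h, then received increasing drug concentrations (30 mM stock) for 48 h. Viability by PrestoBlue 10% v/v for 40-45 min, fluorescence ex 560/em 590 nm, blank-subtracted, relative to vehicle. Two independent experiments, five wells per concentration.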

DU-145 [3] = experiment: Cytotoxicity against human DU-145 cells assessed as cell death measured after 48 hrs; format: functional; how it was run: as §2
MIA PaCa-2 [4] = experiment: Cytotoxicity against human MIA PaCa-2 cells assessed as cell death measured after 48 hrs; format: functional
How it was run: (§3)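 MIAPaCa-2 in DMEM with 10% FBS, 2.5% horse serum and penicillin/streptomycin, seeded at 7500 cells/well. After 24 h, treated 48 h with increasing drug concentrations from a 30 mM stock. PrestoBlue 10% v/v, 40-45 min, fluorescence 560/590 nm, blank-subtracted, relative to vehicle-treated cells. Two independent experiments, five wells per concentration.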

JIMT-1 [5] = experiment: Cytotoxicity against human JIMT-1 cells assessed as cell death up to 10 uM measured after 48 hrs; format: functional, cell-based; how it was run: as §2
DU-145 [6] = experiment: Cytotoxicity against human DU-145 cells assessed as cell death up to 10 uM measured after 48 hrs; format: functional, cell-based; how it was run: as §2
BT-474 [7] = experiment: Cytotoxicity against human BT-474 cells assessed as cell death up to 10 uM measured after 48 hrs; format: functional, cell-based; how it was run: as §1
MIA PaCa-2 [8] = experiment: Cytotoxicity against human MIAPaCa-2 cells assessed as cell death up to 10 uM measured after 48 hrs; format: functional, cell-based; how it was run: as §3
[9] = Potency index, ratio of monobasic GAEL IC50 to test compound IC50 for cytotoxicity against human DU-145 cells assessed as cell death measured after 48 hrs; format: functional
DU-145 [10] = experiment: Cytotoxicity against human DU-145 cells assessed as cell death at 6 to 10 uM measured after 48 hrs; format: functional, cell-based; conditions: dose 6-10 µM; how it was run: as §2
OVCAR-3 [11] = experiment: Cytotoxicity against human OVCAR-3 cells assessed as elimination of cells at 6 uM measured after 48 hrs by using PrestoBlue cell viability assay; format: functional
How it was run: (§4)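 OVCAR-3 in RPMI with 10% FBS, 0.01 mg/mL insulin and penicillin/streptomycin, seeded at 7500 cells/well. After 24 h, exposed 48 h to increasing drug concentrations (30 mM stock). PrestoBlue 10% v/v, 40-45 min, fluorescence ex 560/em 590 nm, blank-subtracted, relative to vehicle. Two experiments, five wells per concentration.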

BXPC-3 = experiment: Cytotoxicity against human BXPC-3 cells assessed as cell viability measured after 48 hrs by using PrestoBlue cell viability assay; format: functional
How it was run: (§5)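 DMEM with 10% FBS plus penicillin/streptomycin, 37°C, 5% CO2. Seeding per well: BxPC3 7500, COV362 7500, HEYC2 8000, HepG2 8000, MDA-MB-231 8000. After 24 h, drug added at increasing concentrations (30 mM stock) for 48 h. PrestoBlue 10% v/v for 40-45 min; fluorescence 560/590 nm, blank-subtracted, relative to vehicle. Two experiments, five wells each; CC50 by nonlinear regression.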

DU-145 [12] = experiment: Cytotoxicity against human DU-145 cells assessed as cell death at 4 to 8 uM measured after 48 hrs in presence of MX1013 pan-caspase inhibitor; conditions: dose 4-8 µM
MDA-MB-231 = experiment: Cytotoxicity against human MDA-MB-231 cells assessed as cell viability measured after 48 hrs by using PrestoBlue cell viability assay; format: functional; how it was run: as §5
[13] = Cytotoxicity against human COV362 cells assessed as cell death at 8 uM measured after 48 hrs by using PrestoBlue cell viability assay; format: functional
How it was run: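 COV362 cells in DMEM with 10% FBS and penicillin/streptomycin at 37 °C and 5% CO₂, seeded at 7500 per well. After 24 h, exposed 48 h to increasing drug concentrations diluted from a 30 mM stock. PrestoBlue (10% v/v) added for 40-45 min, fluorescence read at ex 560/em 590 nm. Cell-free blanks subtracted, viability relative to vehicle. Two independent experiments, five wells per concentration.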

[14] = Cytotoxicity against human COV362 cells assessed as cell viability measured after 48 hrs by using PrestoBlue cell viability assay; format: functional; how it was run: as §5
MIA PaCa-2 [15] = experiment: Cytotoxicity against human MIAPaCa-2 cells assessed as cell death at 6 to 10 uM measured after 48 hrs; format: functional, cell-based; conditions: dose 6-10 µM; how it was run: as §3
JIMT-1 [16] = experiment: Cytotoxicity against human JIMT-1 cells assessed as cell death at 6 to 10 uM measured after 48 hrs; format: functional, cell-based; conditions: dose 6-10 µM; how it was run: as §2
HepG2 [17] = experiment: Cytotoxicity against human HepG2 cells assessed as cell viability measured after 48 hrs by using PrestoBlue cell viability assay; format: functional; how it was run: as §5
[18] = Cytotoxicity against human HEY C2 cells assessed as cell viability measured after 48 hrs by using PrestoBlue cell viability assay; format: functional; how it was run: as §5
OVCAR-3 [19] = experiment: Cytotoxicity against human OVCAR-3 cells assessed as cell viability measured after 48 hrs by using PrestoBlue cell viability assay; format: functional; how it was run: as §4
[20] = Potency index, ratio of monobasic GAEL IC50 to test compound IC50 for cytotoxicity against human MIAPaCa-2 cells assessed as cell death measured after 48 hrs; format: functional, MIA PaCa-2
HepG2 [21] = experiment: Cytotoxicity against human HepG2 cells assessed as elimination of cells at 6 uM measured after 48 hrs by using PrestoBlue cell viability assay; format: functional; how it was run: as §5
BT-474 [22] = experiment: Cytotoxicity against human BT-474 cells assessed as cell death at 6 to 10 uM measured after 48 hrs; format: functional, cell-based; conditions: dose 6-10 µM; how it was run: as §1
[23] = Potency index, ratio of monobasic GAEL IC50 to test compound IC50 for cytotoxicity against human JIMT-1 cells assessed as cell death measured after 48 hrs; format: functional

Row | SMILES | CC50 (BT-474 [1]) [µM] | CC50 (JIMT-1 [2]) [µM] | CC50 (DU-145 [3]) [µM] | CC50 (MIA PaCa-2 [4]) [µM] | Ratio IC50 [9] | Ratio IC50 [20] | Ratio IC50 [23] | other results
1 | CCCCCCCCCCCCCCCCOC[C@H](CO[C@@H]1O[C@H](CO)[C@H](N)[C@H](O)[C@H]1N)OC | > 10 | 5.8 | 6.6 | 7.8 |  |  |  | 
2 | CCCCCCCCCCCCCCCCOC[C@H](CN)O[C@H]1O[C@H](CO)[C@H](N)[C@H](O)[C@H]1N | 7.4 | 6.3 | 8.2 | 8.1 |  |  |  | 
3 | COc1cccc2c1C(=O)c1c(O)c3c(c(O)c1C2=O)C[C@@](O)(C(=O)CO)C[C@@H]3O[C@H]1C[C@H](N)[C@H](O)[C@H](C)O1 |  |  |  |  |  |  |  | Activity (JIMT-1 [5]): inactive; Activity (DU-145 [6]): inactive; Activity (BT-474 [7]): inactive; Activity (MIA PaCa-2 [8]): inactive
4 | CCCCCCCCCCCCCCCCOC[C@H](CO[C@@H]1O[C@H](CN)[C@H](N)[C@H](O)[C@H]1N)OC | 5.6 | 3.8 | 3.3 | 4.5 | 2 | 2 | 2 | Activity (DU-145 [10]): Active; Activity (OVCAR-3 [11]): 100%; CC50 (BXPC-3): 2.6 µM; Activity (DU-145 [12]): Active; CC50 (MDA-MB-231): 6.5 µM; Activity [13]: 100%; CC50 [14]: 3.1 µM; Activity (MIA PaCa-2 [15]): Active; Activity (JIMT-1 [16]): Active; CC50 (HepG2 [17]): 3.6 µM; CC50 [18]: 5.5 µM; CC50 (OVCAR-3 [19]): 2.6 µM; Activity (HepG2 [21]): 100%; Activity (BT-474 [22]): Active
5 | CCCCCCCCCCCCCCCCOC[C@H](CO[C@H]1O[C@H](CO)[C@H](O)[C@H](O)[C@H]1N)OC | > 20 | 9.9 | 10.9 | 10 |  |  |  | 
6 | CCCCCCCCCCCCCCCCOC[C@H](CO[C@@H]1O[C@H](CN)[C@H](O)[C@H](O)[C@H]1N)OC | 6.4 | 5.7 | 6.6 | 7.5 | 1.5 | 1.5 | 1.5 | 
7 | CCCCCCCCCCCCCCCCOC[C@H](CO[C@H]1O[C@H](CN)[C@H](N)[C@H](O)[C@H]1N)OC | 8 | 5.4 | 6.7 | 5.3 |  |  |  | 
8 | CCCCCCCCCCCCCCCCOC[C@H](CO[C@H]1O[C@H](CO)[C@H](N)[C@H](O)[C@H]1N)OC | > 10 | 5 | 6.3 | 6.5 |  |  |  | 
9 | CCCCCCCCCCCCCCCCOC[C@H](CN)O[C@@H]1O[C@H](CO)[C@H](N)[C@H](O)[C@H]1N | > 10 | 8.9 | > 10 | 7.4 |  |  |  | 
10 | CCCCCCCCCCCCCCCCOC[C@H](CO[C@H]1O[C@H](CN)[C@H](O)[C@H](O)[C@H]1N)OC | 6.9 | 4.9 | 5.5 | 6.6 | 1.5 | 1.5 | 1.5 | 
